According to ChEMBL document CHEMBL1143703, “Linear TMC-95-based proteasome inhibitors” (J Med Chem, 2007):
Residues, ends and D or L forms follow the SMILES beside them. *: point of attachment. Cbz = O=C(OCc1ccccc1)*; Boc = CC(C)(C)OC(=O)*; NHBn = c1ccc(CN*)cc1; NHPh = c1ccc(N*)cc1; Bn = c1ccc(C*)cc1

How the values were obtained:
[1] = Inhibition of post acid activity of rabbit reticulocyte 20S proteasome; set-up: species or system Oryctolagus cuniculus
[2] = Inhibition of trypsin-like activity of rabbit reticulocyte 20S proteasome; set-up: species or system Oryctolagus cuniculus
Method in brief: (§1)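 Trypsin-like site: proteasome exposed to 0.1-100 µM compound, fluorogenic substrate hydrolysis read 1 h at 37 °C in pH 7.5 20 mM Tris, 1 mM DTT, 10% glycerol without SDS; 3% DMSO final. Initial rates relative to untreated control: >100% expressed as activation factor, <100% as inhibition; Ki via Vi/V0 = 1/(1+[I]/Ki(app)) or IC50 = Ki(1+[S]/Km).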

[3] = Inhibition of chymotrypsin-like activity of rabbit reticulocyte 20S proteasome; set-up: species or system Oryctolagus cuniculus
Oryctolagus cuniculus [4] = species on record: Oryctolagus cuniculus; assay: Inhibition of post acid activity of rabbit reticulocyte 20S proteasome at 100 uM
Oryctolagus cuniculus [5] = species on record: Oryctolagus cuniculus; assay: Activation of trypsin-like activity of rabbit reticulocyte 20S proteasome relative to control; method in brief: as §1
Oryctolagus cuniculus [6] = species on record: Oryctolagus cuniculus; assay: Inhibition of chymotrypsin-like activity of rabbit reticulocyte 20S proteasome at 100 uM

SMILES	Ki [1] [µM]	Ki [2] [µM]	Ki [3] [µM]	inhibition (Oryctolagus cuniculus [4]) [%]	Fold change (Oryctolagus cuniculus [5])	inhibition (Oryctolagus cuniculus [6]) [%]
COC(=O)[C@@H]1Cc2c[nH]c3c(cccc23)-c2ccc(cc2OCc2ccccc2)C[C@H](NC(=O)OC(C)(C)C)C(=O)N[C@@H](CC(C)C)C(=O)N1	> 100	–	> 100	< 20	1.4	< 20
COC(=O)[C@H](Cc1c[nH]c2ccccc12)NC(=O)[C@H](C)NC(=O)[C@H](Cc1ccc(OCc2ccccc2)cc1)NC(=O)OC(C)(C)C (Boc-Tyr(Bn)-Ala-Trp-OMe)	> 100	–	44.8	–	9.8	–
C[C@H](NC(=O)[C@H](Cc1ccc(OCc2ccccc2)cc1)NC(=O)OC(C)(C)C)C(=O)N[C@@H](Cc1c[nH]c2ccccc12)C(=O)O (Boc-Tyr(Bn)-Ala-Trp-OH)	> 100	–	> 100	< 20	1.5	< 20
CNC(=O)[C@@H](Cc1c[nH]c2c(-c3ccc(C[C@H](NC(=O)OC(C)(C)C)C(=O)N[C@H](C)C(=O)OC)cc3OCc3ccccc3)cccc12)NC(=O)OCc1ccccc1	> 100	21.5	> 100	–	–	20
CC(C)C[C@H](NC(=O)[C@H](Cc1ccc(OCc2ccccc2)cc1)NC(=O)OC(C)(C)C)C(=O)N[C@@H](Cc1c[nH]c2ccccc12)C(=O)Nc1ccccc1 (Boc-Tyr(Bn)-Leu-Trp-NHPh)	> 100	–	> 100	< 20	1.9	< 20
NCCCC[C@H](NC(=O)[C@@H](N)Cc1ccc(OCc2ccccc2)cc1)C(=O)N[C@@H](Cc1c[nH]c2ccccc12)C(=O)Nc1ccc(O)cc1	> 100	0.98	0.85	< 20	–	–
NCCCC[C@H](NC(=O)[C@@H](N)Cc1ccc(OCc2ccccc2)cc1)C(=O)N[C@@H](Cc1c[nH]c2ccccc12)C(=O)Nc1ccccc1 (H-Tyr(Bn)-Lys-Trp-NHPh)	> 100	1.12	2.22	< 20	–	–
COC(=O)[C@H](Cc1c[nH]c2c(Br)cccc12)NC(=O)[C@H](CC(C)C)NC(=O)[C@H](Cc1ccc(OCc2ccccc2)c(I)c1)NC(=O)OC(C)(C)C	> 100	–	> 100	< 20	2	< 20
COC(=O)[C@@H]1Cc2c[nH]c3c(cccc23)-c2ccc(cc2OC)C[C@H](NC(=O)OC(C)(C)C)C(=O)N[C@@H](CC(C)C)C(=O)N1	> 100	–	> 100	–	1.8	< 20
CC(C)(C)OC(=O)NCCCC[C@H](NC(=O)[C@H](Cc1ccc(OCc2ccccc2)cc1)NC(=O)OC(C)(C)C)C(=O)N[C@@H](Cc1c[nH]c2ccccc12)C(=O)Nc1ccc(O)cc1	> 100	> 100	65.7	< 20	–	–
CC(C)(C)OC(=O)NCCCC[C@H](NC(=O)[C@H](Cc1ccc(OCc2ccccc2)cc1)NC(=O)OC(C)(C)C)C(=O)N[C@@H](Cc1c[nH]c2ccccc12)C(=O)Nc1ccccc1 (Boc-Tyr(Bn)-Lys(Boc)-Trp-NHPh)	> 100	–	> 100	< 20	1.6	< 20
CCOC(=O)[C@@H](Cc1c[nH]c2c(-c3ccc(C[C@H](NC(=O)OC(C)(C)C)C(=O)N[C@H](CC(C)C)C(=O)OC)cc3OCc3ccccc3)cccc12)NC(=O)OCc1ccccc1	> 100	–	> 100	20	1.4	< 20
CNC(=O)[C@@H](Cc1c[nH]c2c(-c3ccc(C[C@H](NC(=O)OC(C)(C)C)C(=O)N[C@H](CC(C)C)C(=O)OC)cc3OCc3ccccc3)cccc12)NC(=O)OCc1ccccc1	> 100	69	> 100	< 20	–	< 20
CC(C)(C)OC(=O)N[C@@H](Cc1ccc(OCc2ccccc2)cc1)C(=O)N[C@@H](CCCN(C(=N)NC(=O)OCc1ccccc1)C(=O)OCc1ccccc1)C(=O)N[C@@H](Cc1c[nH]c2ccccc12)C(=O)NCc1ccccc1	> 100	–	> 100	< 20	1.9	< 20
C[C@H](NC(=O)[C@H](Cc1ccc(O)cc1)NC(=O)OC(C)(C)C)C(=O)N[C@@H](Cc1c[nH]c2ccccc12)C(=O)O (Boc-Tyr-Ala-Trp-OH)	> 100	–	> 100	< 20	6.8	< 20
CC(C)(C)OC(=O)N[C@@H](Cc1ccc(OCc2ccccc2)cc1)C(=O)NCC(=O)N[C@@H](Cc1c[nH]c2ccccc12)C(=O)O (Boc-Tyr(Bn)-Gly-Trp-OH)	> 100	–	> 100	< 20	1.8	< 20
NCCCC[C@H](NC(=O)[C@@H](N)Cc1ccc(OCc2ccccc2)cc1)C(=O)N[C@@H](Cc1c[nH]c2ccccc12)C(=O)NCc1ccccc1 (H-Tyr(Bn)-Lys-Trp-NHBn)	> 100	0.32	1.07	< 20	–	–

Further lines, results first:

Ki [1] [µM]	Ki [2] [µM]	Ki [3] [µM]	inhibition (Oryctolagus cuniculus [4]) [%]	Fold change (Oryctolagus cuniculus [5])	inhibition (Oryctolagus cuniculus [6]) [%]	SMILES
> 100	> 100	0.48	–	–	–	C[C@H](NC(=O)[C@@H](N)Cc1ccc(OCc2ccccc2)cc1)C(=O)N[C@@H](Cc1c[nH]c2ccccc12)C(=O)NCc1ccccc1 (H-Tyr(Bn)-Ala-Trp-NHBn)
96.4	–	> 100	–	1.6	< 20	CC(C)C[C@H](NC(=O)[C@H](Cc1ccc(OCc2ccccc2)cc1)NC(=O)OC(C)(C)C)C(=O)N[C@@H](Cc1c[nH]c2ccccc12)C(=O)Nc1ccc(O)cc1
55.4	–	> 100	–	1.7	< 20	C[C@H](NC(=O)[C@H](Cc1ccc(OCc2ccccc2)cc1)NC(=O)OC(C)(C)C)C(=O)N[C@@H](Cc1c[nH]c2ccccc12)C(=O)NCc1ccccc1 (Boc-Tyr(Bn)-Ala-Trp-NHBn)
31.5	–	81.8	–	2.3	–	CC(C)C[C@H](NC(=O)[C@H](Cc1ccc(OCc2ccccc2)cc1)NC(=O)OC(C)(C)C)C(=O)N[C@@H](Cc1c[nH]c2ccccc12)C(=O)NCCCCNC(=O)OC(C)(C)C
0.67	4.5	0.075	–	–	–	CC(C)C[C@@H](C=O)NC(=O)[C@H](CC(C)C)NC(=O)[C@H](CC(C)C)NC(=O)OCc1ccccc1 [MG-132] (Cbz-Leu-Leu-Leu-aldehyde)
31.5	–	> 100	–	1.7	< 20	CC(C)(C)OC(=O)N[C@@H](Cc1ccc(OCc2ccccc2)cc1)C(=O)NCC(=O)N[C@@H](Cc1c[nH]c2ccccc12)C(=O)NCc1ccccc1 (Boc-Tyr(Bn)-Gly-Trp-NHBn)
0.6	3.9	1.2	–	–	–	CC(C)(C)OC(=O)N[C@@H](Cc1ccc(O)cc1)C(=O)N[C@@H](CCCNC(=N)N)C(=O)N[C@@H](Cc1c[nH]c2ccccc12)C(=O)NCc1ccccc1 (Boc-Tyr-Arg-Trp-NHBn)
22.5	0.33	3.69	–	–	–	CC(C)C[C@H](NC(=O)[C@@H](N)Cc1ccc(OCc2ccccc2)cc1)C(=O)N[C@@H](Cc1c[nH]c2ccccc12)C(=O)NCCCCN
8.7	–	9.2	–	6	–	COC(=O)[C@H](Cc1c[nH]c2ccccc12)NC(=O)[C@H](C)NC(=O)[C@H](Cc1ccc(O)cc1)NC(=O)OC(C)(C)C (Boc-Tyr-Ala-Trp-OMe)
